Compound activity: PubChem BioAssay, several laboratories
tolC growth inh – growth inhibitors of E. coli BW25113 tolC mutant; AID 573; growth inhibition, % at 10 µM (by protocol); OD615; 65,000 compounds, 2.2% hits;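 active = growth inhibition at or above a cutoff equal to the mean over every tested compound plus 3 SD, cut at about 60% in these data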;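 note: growth measured after 20 h incubation at 37 °C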
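signal = optical density read at 615 nm | test system = E. coli ΔtolC::kan strain BW25113 | timing = 20 h compound exposure of bacteria at 37 °C | buffer or medium = LB medium plus 50 µg/mL kanamycin | compound dosing = 10 µM final, single dose | evaluation = % inhibition of E. coli growth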
Cav32 inh – inhibitors of human Cav3.2 T-type calcium channel. O95180. Cav3.2-expressing cells, Fluo-4 calcium fluorescence FDSS; active compounds read low. B-score at 10 µM. 100,000 compounds, 4% hits;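 active = single-dose well whose peak fluorescence ratio is a statistical outlier from its plate by either plate-standardised score or position-corrected B-score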
Target sequence (O95180 whole entry, looked up): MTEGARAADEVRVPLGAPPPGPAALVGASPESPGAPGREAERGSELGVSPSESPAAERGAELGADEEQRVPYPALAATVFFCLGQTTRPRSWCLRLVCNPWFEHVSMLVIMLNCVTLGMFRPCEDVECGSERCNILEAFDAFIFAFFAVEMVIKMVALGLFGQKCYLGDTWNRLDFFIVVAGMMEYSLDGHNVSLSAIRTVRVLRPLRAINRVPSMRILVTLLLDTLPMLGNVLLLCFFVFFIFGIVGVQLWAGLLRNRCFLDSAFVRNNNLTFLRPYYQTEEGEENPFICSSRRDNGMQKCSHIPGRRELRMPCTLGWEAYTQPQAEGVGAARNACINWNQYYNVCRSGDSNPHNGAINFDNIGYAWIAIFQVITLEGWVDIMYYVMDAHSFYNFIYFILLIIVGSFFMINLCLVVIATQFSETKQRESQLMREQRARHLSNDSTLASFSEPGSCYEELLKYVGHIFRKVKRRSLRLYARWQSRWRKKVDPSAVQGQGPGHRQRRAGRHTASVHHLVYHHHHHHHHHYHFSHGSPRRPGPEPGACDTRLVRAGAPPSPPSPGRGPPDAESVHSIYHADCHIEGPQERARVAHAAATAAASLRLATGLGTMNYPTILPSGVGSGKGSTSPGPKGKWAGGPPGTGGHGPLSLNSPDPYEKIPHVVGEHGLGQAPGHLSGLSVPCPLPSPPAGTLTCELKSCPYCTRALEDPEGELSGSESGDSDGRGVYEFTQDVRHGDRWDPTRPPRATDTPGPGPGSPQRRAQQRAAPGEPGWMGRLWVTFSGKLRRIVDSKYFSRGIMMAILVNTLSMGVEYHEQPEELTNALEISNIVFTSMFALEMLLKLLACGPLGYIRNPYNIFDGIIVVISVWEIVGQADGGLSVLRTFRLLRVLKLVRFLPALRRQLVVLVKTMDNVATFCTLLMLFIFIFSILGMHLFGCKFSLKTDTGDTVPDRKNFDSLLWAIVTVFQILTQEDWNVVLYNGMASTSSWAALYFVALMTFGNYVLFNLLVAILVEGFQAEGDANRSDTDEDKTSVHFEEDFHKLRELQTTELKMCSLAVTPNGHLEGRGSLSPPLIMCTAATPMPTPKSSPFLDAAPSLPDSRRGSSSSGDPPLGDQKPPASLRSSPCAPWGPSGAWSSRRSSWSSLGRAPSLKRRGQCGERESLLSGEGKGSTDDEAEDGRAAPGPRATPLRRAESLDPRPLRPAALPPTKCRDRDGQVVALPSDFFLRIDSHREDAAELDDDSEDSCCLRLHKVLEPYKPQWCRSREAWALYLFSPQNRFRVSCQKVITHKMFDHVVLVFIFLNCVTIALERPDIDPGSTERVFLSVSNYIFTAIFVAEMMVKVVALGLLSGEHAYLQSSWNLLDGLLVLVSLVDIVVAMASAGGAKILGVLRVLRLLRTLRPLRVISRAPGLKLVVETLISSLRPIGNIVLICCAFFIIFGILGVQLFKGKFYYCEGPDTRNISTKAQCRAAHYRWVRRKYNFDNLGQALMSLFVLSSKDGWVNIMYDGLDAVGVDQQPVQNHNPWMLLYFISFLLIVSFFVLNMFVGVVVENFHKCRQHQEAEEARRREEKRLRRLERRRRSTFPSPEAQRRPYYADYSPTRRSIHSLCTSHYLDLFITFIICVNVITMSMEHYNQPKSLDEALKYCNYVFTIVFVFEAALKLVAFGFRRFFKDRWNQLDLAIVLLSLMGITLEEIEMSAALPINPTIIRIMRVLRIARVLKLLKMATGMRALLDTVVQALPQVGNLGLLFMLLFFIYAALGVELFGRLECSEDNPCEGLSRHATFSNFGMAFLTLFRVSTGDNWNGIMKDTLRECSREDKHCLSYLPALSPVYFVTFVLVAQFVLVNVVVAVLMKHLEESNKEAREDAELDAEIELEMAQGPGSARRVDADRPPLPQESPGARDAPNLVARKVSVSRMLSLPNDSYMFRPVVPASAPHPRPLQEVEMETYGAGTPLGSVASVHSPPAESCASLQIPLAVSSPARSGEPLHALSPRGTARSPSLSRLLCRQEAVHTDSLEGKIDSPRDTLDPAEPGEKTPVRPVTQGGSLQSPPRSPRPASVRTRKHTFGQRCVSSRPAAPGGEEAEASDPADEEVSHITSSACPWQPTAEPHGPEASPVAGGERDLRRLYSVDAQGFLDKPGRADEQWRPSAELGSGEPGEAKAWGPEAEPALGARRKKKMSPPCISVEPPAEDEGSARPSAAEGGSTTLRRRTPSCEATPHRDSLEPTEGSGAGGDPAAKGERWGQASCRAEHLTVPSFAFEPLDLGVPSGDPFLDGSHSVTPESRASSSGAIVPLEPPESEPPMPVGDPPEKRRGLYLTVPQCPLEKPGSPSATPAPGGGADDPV
PostGolgi yeast – growth inhibition of a yeast mutant, post-Golgi transport screen; post-Golgi transport phenotypic cell assay; inhibition, % at 10 µM; 98,000 compounds, 0.9% hits; AID 739;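 note: yeast cells grown in 1536-well plates; yeast grown about 18 h at 30C before absorbance read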
PostGolgi ctrl – inhibits growth of the yeast control strain | 98,000 compounds, 5% hits | inhibition, % at 10 µM | AID 738 | efflux-deficient yeast background strain, growth absorbance A615, 16 h
Ecoli WT expand – E. coli BW25113 growth inhibition, expanded screen; OD600 absorbance; 98,000 compounds, 0.15% hits; AID 710; growth inhibition, % at 100 µM;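 active = growth inhibition above about 50% at one test dose, limit read from the data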;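 note: growth measured after 20 h incubation at 37 °C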
Starred values were filed as active, the others as inactive; / = no result given. Most compounds without a hit are left out; they make up all but 8.4% or so of the library. Cut-off read from the data, not from the text of the source, unless noted: active = inhibition above about 30%; inactive = the rest.

SMILES	tolC growth inh	Cav32 inh	PostGolgi yeast	PostGolgi ctrl	Ecoli WT expand
COc1ccc(NC(=O)N(CCCN(C)C)Cc2cc3cc(OC)ccc3[nH]c2=O)cc1	-7.3	/	/	/	/
CSC1=C(C#N)C(c2cccc(Br)c2)CC(=O)N1 (configuration not stated)	4.3	0.0454	2.0	19.1	-14.0
COc1ccc(O)c(C(=O)c2cnn(C(=O)c3cc(C)oc3C)c2)c1	-8.2	1.98	9.8	8.2	8.0
COc1cccc(-c2cc(C(=O)N3C(C)CCCC3C)no2)c1 (configuration not stated)	67.6*	-3.69	-17.3	16.1	-1.0
O=C1COc2ccccc2CN1	/	0.142	0.8	-7.0	-2.0
CCOc1ccc(Cl)cc1S(=O)(=O)N1CCN(c2ccc(F)cc2)CC1	39.5	-3.67*	0.3	33.1*	-18.0
CCOC(=O)C1=C(N)c2ccccc2CC1C(C)C (configuration not stated)	9.8	/	-1.4	11.0	7.0
CSc1nnc(Cn2c(=O)sc3ccccc32)n1-c1ccccc1	6.4	-0.223	-7.5	-1.1	2.0
O=C(CCc1ccc(S(=O)(=O)N2CCOCC2)cc1)Nc1cc(Cl)ccc1N1CCOCC1	2.3	1.23	0.6	33.9*	0.0
COc1ccc(-c2cc(C(F)(F)F)c3c(=O)n(-c4ccccc4)[nH]c3n2)cc1	/	-0.37	12.5	33.4*	1.0
CN1CCN(c2ccc([N+](=O)[O-])cc2C(=O)c2ccc(Br)cc2)CC1	/	-1.77	8.0	20.8	-5.0
CN(CC(=O)N1CCN(c2ccc(F)cc2)CC1)S(=O)(=O)c1ccc(F)cc1	8.1	-0.545	-1.9	16.7	-1.0
C[C@@H](C(=O)Nc1ccc2ccccc2c1)[C@H]1C[C@]1(C)[C@H](NC(=O)c1cccnc1)c1ccccc1	/	-1.57	/	/	/
Cc1ccc(C(C)NC(=O)C2CCCO2)cc1C (configuration not stated)	-1.7	-5.39*	5.0	10.9	7.0
COc1ccc(Cn2nnnc2C(c2cccs2)N2CCSCC2)cc1 (configuration not stated)	41.6	-2.17	16.4	12.9	-15.0
COc1ccc(-c2[nH]ncc2-c2ccc3c(c2)OCCO3)c(O)c1	98.4*	0.361	12.8	2.9	3.0
COc1ccc(/C=C(\C#N)c2nc3ccc(C)cc3[nH]2)cc1Oc1ccc(C(F)(F)F)cc1[N+](=O)[O-]	/	/	-10.3	7.5	-5.0
Cc1ccc2cc(/C=C3\N=C(c4ccccc4)OC3=O)c(N3CCOCC3)nc2c1	/	-6.55*	-6.5	-0.3	-5.0
Cc1cccc(Cc2c(C)nc3c(C(=O)NCc4ccco4)cnn3c2C)c1	75.2*	0.0827	3.1	33.2*	7.0
CC(C)(C)NC(=O)CN(C(=O)Cn1nnc(-c2ccc(Cl)cc2)n1)C1CCN(Cc2ccccc2)CC1	/	-7.56*	/	/	/
CC1CCCN(S(=O)(=O)c2ccc(C(=O)Nc3nnc(-c4ccccc4Cl)o3)cc2)C1 (configuration not stated)	100.0*	-7.32*	5.6	14.8	-9.0
CCCC1(C(=O)O)NC(c2ccc(OC)cc2O)C2C(=O)N(c3ccc(OC)cc3)C(=O)C21 (configuration not stated)	-14.8	0.98	28.7	-5.8	2.0
CC(NC(=O)c1ccccc1NC(=O)CSc1nnnn1C)c1ccccc1 (configuration not stated)	/	1.24	20.3	32.8*	-3.0
CCOC(=O)C1(P(=O)(c2ccc(Cl)cc2)c2ccc(Cl)cc2)CCC1	/	-6.29*	-1.8	15.7	1.0
Cc1nn(-c2ccccc2)c(C)c1/C=N/NC(=O)c1cc(C2CC2)[nH]n1	/	-0.0388	-2.9	2.3	-2.0
SMILES	tolC growth inh	Cav32 inh	PostGolgi yeast	PostGolgi ctrl	Ecoli WT expand
CCOc1ccc(NC2=NCC(=O)N2CCc2ccccc2)cc1	-4.7	-0.189	-7.3	9.5	1.0
CC(C)OC(=O)NCCOC(=O)Nc1cccc(Cl)c1	38.8	-0.77	-3.1	9.2	14.0
O=C1C(CCS(=O)c2ccccc2)C(=O)N(c2ccccc2)N1c1ccccc1 (configuration not stated)	2.1	-0.261	/	/	/
COc1cccc(N2CCN(CC(=O)Nc3nnc(-c4ccccc4)s3)CC2)c1	36.3	-5.17*	-3.3	11.2	-13.0
Cc1ccc2c(c1)N(CCC(=O)NCCCOC(C)C)C(=O)C(C)O2 (configuration not stated)	-7.0	0.755	1.6	10.7	-2.0
O=C(Nc1ccc(C(F)(F)F)cc1Cl)c1ccc(Cn2cc(Br)cn2)o1	98.8*	-3.15	-0.8	38.7*	1.0
Oc1ccc(C(c2nnnn2C2CCCC2)N2CCc3ccccc3C2)cc1 (configuration not stated)	49.7	-6.89*	3.8	0.1	-4.0
